In brackets after ≈: the same amount, converted by molar mass. Starred links: 1 amine or outer side, 2 acyl side, 3 side chain; linkers in the order of their positions; H or OH if unused. Positions of bridges follow the written chain, without caps; N, C: chain ends. Non-standard residues stand in square brackets, D forms with d. Residues, ends and D or L forms follow the SMILES beside them. *: point of attachment. X1 = O=C1C[C@@H](C(=O)[*:2])N([*:1])C[C@H]1CS[C@@H]1CN2CCC1CC2; NMePhe(4-NMe2) = CN[C@@H](Cc1ccc(N(C)C)cc1)C(=O)O; Picolinoyl(3-OH) = O=C(c1ncccc1O)*; Phg = N[C@H](C(=O)O)c1ccccc1; dAbu = CC[C@@H](N)C(=O)O

Assay [1] relates to Enterococcus faecalis. Briefly: Minimum inhibitory concentration against vancomycin resistant Enterococci faecalis L560 strain was determined. Type of assay: functional. The essentials:
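Standard microdilution MIC assay against strain L560, which forms an isogenic pair with L559.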

In assay [2] the test system is Enterococcus faecalis. Briefly: Minimum inhibitory concentration against vancomycin sensitive Enterococci faecalis L559 strain was determined. Type of assay: functional. The method in brief: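 Standard microdilution MIC assay against strain L559, isogenic with L560.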
Assay [3] has as its system Enterococcus faecium. Put plainly: Minimum inhibitory concentration against vancomycin sensitive Enterococci faecium L568 strain was determined. Type of assay: functional. The method in brief:
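Standard microdilution assay giving the minimum inhibitory concentration. The test organism is strain L568, which is isogenic with L569.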

In a further assay the test system is Staphylococcus aureus. Put plainly: Minimum inhibitory concentration against Staphylococcus aureus L613 strain was determined.
Assay [4] concerns Enterococcus faecium. Briefly: Minimum inhibitory concentration against vancomycin resistant Enterococci faecium L2215 strain was determined. Type of assay: functional. The essentials: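 Standard microdilution MIC assay against strain L2215, a Van-A clinical isolate.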
[5] abbreviates: Enterococcus faecalis, read-out: MIC.
Where [6] appears, read: Enterococcus faecium, read-out: MIC.

Consider `COC(=O)[C@H](N)C1NC(=O)[C@H](Cc2ccccc2)NC(=O)[C@H](NC(=O)[C@H](N)CC(C)C)Cc2ccc(c([N+](=O)[O-])c2)Oc2cc1cc(O)c2OC.Cl` (some centres not stated), for which the MIC in the assay on Enterococcus faecalis [1] (setting [5]) is 512 µg/mL; with Enterococcus faecalis [2] (setting [5]), 512 µg/mL; in the assay with Enterococcus faecium [3] (setting [6]) it was over 1020 µg/mL; against Staphylococcus aureus, over 1020 µg/mL.
Consider `CCCCCCCCCCCC(=O)N[C@@H](C(=O)O)C1NC(=O)[C@H](Cc2ccccc2)NC(=O)[C@H](NC(=O)[C@H](N)CC(C)C)Cc2ccc(c([N+](=O)[O-])c2)Oc2cc1cc(OCc1ccccc1)c2OC.Cl` (some centres not stated), for which the MIC in the assay with Enterococcus faecalis [1] (setting [5]) was determined as 4 µg/mL; with Enterococcus faecium [4] (setting [6]), 16 µg/mL; with Enterococcus faecalis [2] (setting [5]), 8 µg/mL; with Enterococcus faecium [3] (setting [6]) it was 256 µg/mL; in the assay with Staphylococcus aureus, 128 µg/mL.
In the same order, the values of `CCCCCCCCCCCNC(=O)N[C@@H](C(=O)O)C1NC(=O)[C@H](Cc2ccccc2)NC(=O)[C@H](N)Cc2ccc(c([N+](=O)[O-])c2)Oc2cc1cc(O)c2OC.Cl` (some centres not stated) are over 128 µg/mL, over 128 µg/mL, 128 µg/mL, 128 µg/mL and over 128 µg/mL.
Consider `CCN(CC)CCS(=O)(=O)[C@@H]1CCN2C(=O)c3coc(n3)CC(=O)C[C@H](O)/C=C(C)/C=C/CNC(=O)/C=C/[C@@H](C)[C@@H](C(C)C)OC(=O)[C@@H]12.CC[C@H]1NC(=O)[C@@H](NC(=O)c2ncccc2O)[C@@H](C)OC(=O)[C@H](c2ccccc2)NC(=O)[C@@H]2CC(=O)[C@H](CS[C@@H]3CN4CCC3CC4)CN2C(=O)[C@H](Cc2ccc(N(C)C)cc2)N(C)C(=O)[C@@H]2CCCN2C1=O` [QUINUPRISTIN/DALFOPRISTIN] ({Picolinoyl(3-OH)}-T[dAbu]P[NMePhe(4-NMe2)][X1][Phg]; ester 1-C), for which the MIC is 8 µg/mL in the assay on Enterococcus faecalis [1] (setting [5]); 4 µg/mL in the assay with Enterococcus faecium [4] (setting [6]); 4 µg/mL in the assay on Enterococcus faecalis [2] (setting [5]); 4 µg/mL with Enterococcus faecium [3] (setting [6]); 1 µg/mL in the assay on Staphylococcus aureus.
`COc1c(O)cc2cc1Oc1ccc(cc1[N+](=O)[O-])C[C@@H](NC(=O)[C@H](N)CC(C)C)C(=O)N[C@@H](Cc1ccccc1)C(=O)NC2[C@@H](NC(C)=O)C(=O)O.Cl` (some centres not stated): the minimum inhibitory concentration (MIC) with Enterococcus faecalis [2] (setting [5]), in the assay with Enterococcus faecium [3] (setting [6]) and in the assay on Staphylococcus aureus was over 1020 µg/mL each time.
`CCCCCCCCCCCC(=O)N[C@@H](C(=O)O)C1NC(=O)[C@H](Cc2ccccc2)NC(=O)[C@H](NC(=O)[C@H](N)CC(C)C)Cc2ccc(c([N+](=O)[O-])c2)Oc2cc1cc(O)c2OC.Cl` (stereo in doubt; 2e): the minimal inhibitory concentration (MIC) against Enterococcus faecalis [1] was 8 µg/mL; against Enterococcus faecium [4] it was 16 µg/mL; with Enterococcus faecalis [2], 8 µg/mL; with Enterococcus faecium [3], over 128 µg/mL.
For `CCCCCCCCCCCC(=O)N[C@@H](C(=O)O)C1NC(=O)[C@H](Cc2ccccc2)NC(=O)[C@H](NC(=O)[C@H](N)CC(C)C)Cc2ccc(cc2)Oc2cc1cc(O)c2OC.Cl` (some centres not stated), the MIC with Enterococcus faecalis [1] (setting [5]) is 128 µg/mL; with Enterococcus faecalis [2] (setting [5]) it was 128 µg/mL; with Enterococcus faecium [3] (setting [6]), over 128 µg/mL; in the assay with Staphylococcus aureus, over 128 µg/mL.
In the case of `CCCCCCCCCCCNC(=O)N[C@@H](C(=O)O)C1NC(=O)[C@H](Cc2ccccc2)NC(=O)[C@H](NC(=O)[C@H](N)CC(C)C)Cc2ccc(c([N+](=O)[O-])c2)Oc2cc1cc(OC1OC(O)C(O)C(O)C1NC(=O)CCCCCCCCCCC)c2OC.Cl` (some centres not stated), the MIC in the assay with Enterococcus faecalis [1] (setting [5]) was 8 µg/mL; in the assay on Enterococcus faecium [4] (setting [6]) it was 32 µg/mL; in the assay on Enterococcus faecalis [2] (setting [5]), 8 µg/mL; with Enterococcus faecium [3] (setting [6]), 256 µg/mL; against Staphylococcus aureus, over 256 µg/mL.
Regarding `CCCCCCCCCCCC(=O)NC1C(Oc2cc3cc(c2OC)Oc2ccc(cc2[N+](=O)[O-])C[C@@H](NC(=O)[C@H](N)CC(C)C)C(=O)N[C@@H](Cc2ccccc2)C(=O)NC3[C@@H](NC(C)=O)C(=O)O)OC(O)C(O)C1O.Cl` (some centres not stated), the MIC in the assay with Enterococcus faecalis [1] (setting [5]) was 64 µg/mL; in the assay on Enterococcus faecium [4] (setting [6]) it was 1020 µg/mL; with Enterococcus faecalis [2] (setting [5]), 64 µg/mL; with Enterococcus faecium [3] (setting [6]) it was over 1020 µg/mL; in the assay with Staphylococcus aureus, over 1020 µg/mL.
Regarding `CN[C@H](CC(C)C)C(=O)N[C@H]1C(=O)N[C@@H](CC(N)=O)C(=O)N[C@H]2C(=O)N[C@H]3C(=O)N[C@H](C(=O)N[C@H](C(=O)O)c4cc(O)cc(O)c4-c4cc3ccc4O)[C@H](O)c3ccc(c(Cl)c3)Oc3cc2cc(c3O[C@@H]2O[C@H](CO)[C@@H](O)[C@H](O)[C@H]2O[C@H]2C[C@](C)(N)[C@H](O)[C@H](C)O2)Oc2ccc(cc2Cl)[C@H]1O` [VANCOMYCIN], the minimal inhibitory concentration (MIC) in the assay on Enterococcus faecalis [1] (setting [5]) was over 128 µg/mL; in the assay on Enterococcus faecium [4] (setting [6]), over 128 µg/mL; in the assay with Enterococcus faecalis [2] (setting [5]) it was 1 µg/mL (≈ 0.69 µM).
As for `CC(=O)N[C@@H]1[C@H](Oc2c3cc4cc2Oc2ccc(cc2Cl)[C@@H](O[C@@H]2O[C@@H](CO)[C@@H](O)[C@H](O)[C@@H]2NC(C)=O)[C@@H]2NC(=O)[C@H](NC(=O)[C@@H]4NC(=O)[C@H]4NC(=O)[C@@H](Cc5ccc(c(Cl)c5)O3)NC(=O)[C@H](N)c3ccc(O)c(c3)Oc3cc(O)cc4c3)c3ccc(O)c(c3)-c3c(O[C@H]4O[C@H](CO)[C@@H](O)[C@@H](O)[C@@H]4O)cc(O)cc3[C@@H](C(=O)O)NC2=O)O[C@@H](CO)[C@@H](O)[C@@H]1O`, the MIC was 64 µg/mL (≈ 36.2 µM) in the assay on Enterococcus faecalis [1] (setting [5]); over 128 µg/mL in the assay on Enterococcus faecium [4] (setting [6]); 0.125 µg/mL (≈ 0.0707 µM) with Enterococcus faecalis [2] (setting [5]); 0.5 µg/mL (≈ 0.283 µM) in the assay with Enterococcus faecium [3] (setting [6]); 1 µg/mL (≈ 0.566 µM) in the assay with Staphylococcus aureus.
In the same order, the values of `CCCCCCCCCCCC(=O)N[C@@H](C(=O)O)C1NC(=O)[C@H](Cc2ccccc2)NC(=O)[C@H](NC(=O)[C@H](N)CC(C)C)Cc2ccc(c([N+](=O)[O-])c2)Oc2cc1cc(O)c2OC.Cl` (stereo in doubt; 2d) are 4 µg/mL, 8 µg/mL, 4 µg/mL, 128 µg/mL and 64 µg/mL.
For `COC(=O)[C@@H](C1NC(=O)[C@H](Cc2ccccc2)NC(=O)[C@H](NC(=O)[C@H](N)CC(C)C)Cc2ccc(c([N+](=O)[O-])c2)Oc2cc1cc(OC)c2OC)N(C)C.Cl` (some centres not stated), the minimum inhibitory concentration (MIC) with Enterococcus faecalis [1] (setting [5]) is 128 µg/mL; with Enterococcus faecalis [2] (setting [5]), 128 µg/mL; in the assay with Enterococcus faecium [3] (setting [6]), over 128 µg/mL; in the assay with Staphylococcus aureus, over 128 µg/mL.

(Values after ChEMBL document CHEMBL1144297, “Design and synthesis of macrocycles active against vancomycin-resistant enterococci (VRE): the interplay between d-Ala-d-Lac binding and hydrophobic effect” (2005).)
